In brackets after ≈: the same amount, converted by molar mass. Activity calls are given as the source filed them. The rule behind the calls is not given here. Starred links: 1 amine or outer side, 2 acyl side, 3 side chain; linkers in the order of their positions; H or OH if unused. Positions of bridges follow the written chain, without caps; N, C: chain ends. Non-standard residues stand in square brackets, D forms with d. Residues, ends and D or L forms follow the SMILES beside them. *: point of attachment. pTerphenylCO(4''-OnC5H11) = CCCCCOc1ccc(-c2ccc(-c3ccc(C(=O)*)cc3)cc2)cc1; Orn(4R-OH,5R-OH) = O=C([C@H](C[C@@H](O)[C@@H](O)N[*:3])N[*:1])[*:2]; hTyr(3S-OH,4S-OH) = N[C@H](C(=O)O)[C@H](O)[C@@H](O)c1ccc(O)cc1; Pro(3S-OH,4S-Me) = C[C@H]1CN[C@H](C(=O)O)[C@H]1O; Hyp = O=C(O)[C@@H]1C[C@@H](O)CN1
What was measured:
[1] = system: Serum; assay: Fraction unbound in Candida albicans K-1 infected neutropenic ICR/Swiss mouse serum at 5 mg/kg, ip administered 2 hrs postinfection as single dose; assay type: ADME, organism-based; parameters: dose 5 mg/kg, route intraperitoneal; settings: in vivo
[2] = system: Candida albicans; assay: Antifungal activity against Candida albicans 98-210 infected in neutropenic ICR/Swiss mouse candidiasis model assessed as dose required to maintain […] of 3.81 +/- 0.33 log10CFU per kidney administered intraperitoneally every 24 hrs up to 4 days measured per 24 hrs; assay type: functional
Outline: (§1)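 Neutropenic mice (cyclophosphamide sc on days −4, −1 and +2) were infected iv 2 h before therapy. Five total doses from 0.078 to 20 mg/kg/24 h were given ip q24h for 4 days, three mice per regimen. Kidney CFU were measured at the end of therapy. Static and 1-log-kill doses were derived from a Hill sigmoid dose-effect fit.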

[3] = system: Candida albicans; assay: Antifungal activity against Candida albicans 98-17 assessed as complete growth inhibition after 24 hrs by CLSI end point method; assay type: functional; settings: 98-17, 24 h
Outline: (§2)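 CLSI M27-A2 broth dilution. Two end points read against the drug-free control well: partial inhibition (CLSI end point) and complete inhibition. Run in duplicate on four separate occasions; value is the mean. Drug stock in DMSO, diluted in 0.9% NaCl.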

[4] = system: Candida albicans; assay: Antifungal activity against Candida albicans K-1 infected in neutropenic ICR/Swiss mouse candidiasis model assessed as dose required to maintain […] of 3.90 +/- 0.15 log10CFU per kidney administered intraperitoneally every 48 hrs up to 4 days measured per 96 hrs; assay type: functional
Outline: (§3)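 Neutropenic mice were infected iv with C. albicans K-1 2 h before therapy. Total doses of 1.25, 5, 20, 80 and 320 mg/kg/96 h were split into 1, 2, 4 or 6 ip doses (q96h, q48h, q24h, q16h), three mice per regimen. Effect is the log10 CFU/kidney relative to untreated controls at 96 h. Static and 1-log doses were taken from a Hill model fit.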

[5] = system: Serum; assay: Fraction unbound in Candida glabrata 5376-infected neutropenic ICR/Swiss mouse serum at 20 mg/kg, ip administered 2 hrs postinfection as single dose measured after 32 hrs; assay type: ADME, organism-based; parameters: dose 20 mg/kg, route intraperitoneal; settings: in vivo
[6] = system: Nakaseomyces glabratus; assay: Antifungal activity against Candida glabrata 5376 infected in neutropenic ICR/Swiss mouse candidiasis model assessed as dose required to maintain […] of 3.71 +/- 0.21 log10CFU per kidney administered intraperitoneally every 24 hrs up to 4 days measured per 96 hrs
[7] = system: Nakaseomyces glabratus; assay: Antifungal activity against Candida glabrata 5376 infected in neutropenic ICR/Swiss mouse candidiasis model assessed as […] burden per kidney administered intraperitoneally once every 96 hrs measured per 96 hrs; assay type: functional; settings: Nakaseomyces glabratus, 5376, Kidney, ip
Outline: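 Neutropenic ICR/Swiss mice infected i.v. with the strain; therapy began 2 h later. Total doses of 1.25–320 mg/kg/96 h were given i.p. as 1, 2, 4 or 6 doses (q96h, q48h, q24h, q16h), three mice per regimen. Kidney CFU were counted after 4 days. Effect is the change from untreated controls at the end of therapy.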

[8] = system: Nakaseomyces glabratus; assay: Antifungal activity against Candida glabrata 513 infected in neutropenic ICR/Swiss mouse candidiasis model assessed as dose required to maintain […] burden of 1.83 +/- 0.54 log10CFU per kidney administered intraperitoneally every 24 hrs up to 4 days measured per 24 hrs; assay type: functional
[9] = system: Nakaseomyces glabratus; assay: Antifungal activity against Candida glabrata 5376 infected in neutropenic ICR/Swiss mouse candidiasis model assessed as dose required to maintain […] of 3.71 +/- 0.21 log10CFU per kidney administered intraperitoneally once every 96 hrs measured per 96 hrs
[10] = system: Candida albicans; assay: Antifungal activity against Candida albicans K-1 infected in neutropenic ICR/Swiss mouse candidiasis model assessed as dose required to maintain […] of 3.90 +/- 0.15 log10CFU per kidney administered intraperitoneally once every 96 hrs measured per 96 hrs; assay type: functional; outline: as §3
[11] = system: Nakaseomyces glabratus; assay: Antifungal activity against Candida glabrata 5376 infected in neutropenic ICR/Swiss mouse candidiasis model assessed as suppression of fungal regrowth at 1.25 mg/kg, ip administered 2 hrs postinfection as single dose by time-kill assay; assay type: functional, organism-based; parameters: dose 1.25 mg/kg
Outline: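 Single ip dose of 1.25, 5 or 20 mg/kg given 2 h after iv infection of neutropenic mice. Groups of 3 treated and 3 control mice sampled at 1–24 h intervals over 96 h. Kidney homogenates plated on SDA, 24 h at 35°C. PAFE = time for treated burden to rise 1 log10 CFU/kidney after serum level fell below MIC, minus the same time in controls.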

[12] = system: Candida albicans; assay: Antifungal activity against Candida albicans 98-17 infected in neutropenic ICR/Swiss mouse candidiasis model assessed as dose required for 1-log10 reduction in […] per kidney administered intraperitoneally every 24 hrs up to 4 days measured per 24 hrs; assay type: functional; outline: as §1
[13] = system: Nakaseomyces glabratus; assay: Antifungal activity against Candida glabrata 5376 infected in neutropenic ICR/Swiss mouse candidiasis model assessed as prolongation of fungal growth suppression at 20 mg/kg, ip administered 2 hrs postinfection as single dose by time-kill assay; assay type: functional; settings: route intraperitoneal
Outline: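 Neutropenic mice were infected i.v. and 2 h later given a single i.p. dose (1.25, 5 or 20 mg/kg). Groups of three treated and three control mice were killed at intervals over 96 h, and kidney CFU were counted on SDA (limit 100 CFU/ml). The post-antifungal effect is t − c: the time for a 1 log10 CFU/kidney increase once serum levels fall below the MIC in treated mice, minus the same time in controls.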

[14] = system: Nakaseomyces glabratus; assay: Antifungal activity against Candida glabrata 34341 infected in neutropenic ICR/Swiss mouse candidiasis model assessed as fungal count per kidney administered 2 hrs postinfection measured up to 48 hrs; assay type: functional
Outline: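 Female ICR/Swiss mice (23–27 g) made neutropenic with cyclophosphamide s.c. (150 mg/kg day −4, 100 mg/kg day −1, 100 mg/kg day +2). Infected by tail vein with 0.1 ml inoculum (~6.1 log10 CFU/ml). Kidneys of untreated mice were homogenised and plated on SDA for 24 h at 35°C. Growth over 48 h is given as log10 CFU/kidney.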

[15] = system: Candida albicans; assay: Antifungal activity against Candida albicans 98-210 assessed as complete growth inhibition after 24 hrs by CLSI end point method; assay type: functional; settings: 98-210, 24 h; outline: as §2
[16] = system: Candida albicans; assay: Antifungal activity against Candida albicans 98-17 infected in neutropenic ICR/Swiss mouse candidiasis model assessed as dose required to maintain […] of 3.81 +/- 0.33 log10CFU per kidney administered intraperitoneally every 24 hrs up to 4 days measured per 24 hrs; assay type: functional; outline: as §1
[17] = system: Candida albicans; assay: Antifungal activity against Candida albicans 580 assessed as partial growth inhibition after 24 hrs by CLSI end point method; assay type: functional; settings: Candida albicans, 580, 24 h; outline: as §2
[18] = system: Candida albicans; assay: Antifungal activity against Candida albicans 580 infected in neutropenic ICR/Swiss mouse candidiasis model assessed as dose required to maintain […] of 3.81 +/- 0.33 log10CFU per kidney administered intraperitoneally every 24 hrs up to 4 days measured per 24 hrs; assay type: functional; outline: as §1
[19] = system: Nakaseomyces glabratus; assay: Antifungal activity against Candida glabrata 5592 infected in neutropenic ICR/Swiss mouse candidiasis model assessed as dose required to maintain […] of 1.83 +/- 0.54 log10CFU per kidney administered intraperitoneally every 24 hrs up to 4 days measured per 24 hrs; assay type: functional
[20] = system: Candida albicans; assay: Antifungal activity against Candida albicans 98-17 assessed as partial growth inhibition after 24 hrs by CLSI end point method; assay type: functional; settings: 98-17, 24 h; outline: as §2

In the case of `CCCCCOc1ccc(-c2ccc(-c3ccc(C(=O)N[C@H]4C[C@@H](O)[C@@H](O)NC(=O)[C@@H]5[C@@H](O)[C@@H](C)CN5C(=O)[C@H]([C@@H](C)O)NC(=O)[C@H]([C@H](O)[C@@H](O)c5ccc(O)cc5)NC(=O)[C@@H]5C[C@@H](O)CN5C(=O)[C@H]([C@@H](C)O)NC4=O)cc3)cc2)cc1` [ANIDULAFUNGIN] ({pTerphenylCO(4''-OnC5H11)}-[Orn(4R-OH,5R-OH)]T[Hyp][hTyr(3S-OH,4S-OH)]T[Pro(3S-OH,4S-Me)]; lactam 1-C), the Fu [1] is reported as 1%, the Activity [2] is reported as 3.37 mg/kg and the MIC [3] is reported as 0.12 µg/mL (≈ 0.105 µM). For the same molecule, the Activity [4] was 5.01 mg/kg, the Fu [5] was 1% and the Activity [6] was 17.6 mg/kg. It also gave an ED50 [7] of 8.12 mg/kg, an Activity [8] of 2.45 mg/kg and an Activity [9] of 9.06 mg/kg. The Activity [10] was 3.07 mg/kg, the Activity [11] was “Active” and the Activity [12] was 1.95 mg/kg. The Activity [13] was 67 h, the log10cfu [14] was 1.82 and the MIC [15] was 0.06 µg/mL (≈ 0.0526 µM). The Activity [16] was 1.15 mg/kg, the MIC [17] was 0.015 µg/mL (≈ 0.0132 µM) and the Activity [18] was 0.94 mg/kg. The Activity [19] was 3.57 mg/kg and the MIC [20] was 0.03 µg/mL (≈ 0.0263 µM).

Source: ChEMBL document CHEMBL1153564 (Antimicrob Agents Chemother, 2008)
